Molecular target: Phosphatidylinositol 3-kinase regulatory subunit alpha/4,5-bisphosphate 3-kinase catalytic subunit beta isoform (Homo sapiens, UniProt P27986+P42338)
Experiment: Inhibition of recombinant human full-length N-terminal His6-tagged p110beta/human recombinant full-length untagged p85alpha expressed in baculovirus infected Sf21 insect cells using PIP2 as substrate after 30 mins in presence of ATP at 2xKm concentration by TR-FRET assay
In short: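 Class I PI3K isoforms assayed in vitro for kinase inhibition with ATP at 2Km steady-state concentration; IC50 values averaged over at least 2 determinations.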

Phosphatidylinositol 3-kinase regulatory subunit alpha/4,5-bisphosphate 3-kinase catalytic subunit beta isoform, sequence (P27986 whole entry, canonical isoform): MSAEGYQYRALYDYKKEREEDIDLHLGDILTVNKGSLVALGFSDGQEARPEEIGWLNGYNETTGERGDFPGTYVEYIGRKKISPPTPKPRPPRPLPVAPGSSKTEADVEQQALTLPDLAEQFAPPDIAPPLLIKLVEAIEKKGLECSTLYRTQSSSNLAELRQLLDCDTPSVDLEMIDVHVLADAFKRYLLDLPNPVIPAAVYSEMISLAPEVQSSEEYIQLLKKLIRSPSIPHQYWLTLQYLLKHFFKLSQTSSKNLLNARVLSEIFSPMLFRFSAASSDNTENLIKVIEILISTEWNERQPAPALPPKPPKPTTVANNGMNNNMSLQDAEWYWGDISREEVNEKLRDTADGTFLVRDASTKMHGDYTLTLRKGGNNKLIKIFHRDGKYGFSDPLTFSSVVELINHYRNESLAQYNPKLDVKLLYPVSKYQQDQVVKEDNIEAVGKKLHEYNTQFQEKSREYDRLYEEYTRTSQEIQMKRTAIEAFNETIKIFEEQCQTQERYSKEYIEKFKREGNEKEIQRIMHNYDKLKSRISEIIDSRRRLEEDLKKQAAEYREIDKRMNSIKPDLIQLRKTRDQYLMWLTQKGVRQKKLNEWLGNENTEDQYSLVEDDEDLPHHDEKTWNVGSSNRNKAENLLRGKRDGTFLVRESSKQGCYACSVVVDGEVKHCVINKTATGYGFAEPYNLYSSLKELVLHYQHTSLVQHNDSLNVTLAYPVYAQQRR
Phosphatidylinositol 3-kinase regulatory subunit alpha/4,5-bisphosphate 3-kinase catalytic subunit beta isoform, sequence (P42338 whole entry, canonical isoform): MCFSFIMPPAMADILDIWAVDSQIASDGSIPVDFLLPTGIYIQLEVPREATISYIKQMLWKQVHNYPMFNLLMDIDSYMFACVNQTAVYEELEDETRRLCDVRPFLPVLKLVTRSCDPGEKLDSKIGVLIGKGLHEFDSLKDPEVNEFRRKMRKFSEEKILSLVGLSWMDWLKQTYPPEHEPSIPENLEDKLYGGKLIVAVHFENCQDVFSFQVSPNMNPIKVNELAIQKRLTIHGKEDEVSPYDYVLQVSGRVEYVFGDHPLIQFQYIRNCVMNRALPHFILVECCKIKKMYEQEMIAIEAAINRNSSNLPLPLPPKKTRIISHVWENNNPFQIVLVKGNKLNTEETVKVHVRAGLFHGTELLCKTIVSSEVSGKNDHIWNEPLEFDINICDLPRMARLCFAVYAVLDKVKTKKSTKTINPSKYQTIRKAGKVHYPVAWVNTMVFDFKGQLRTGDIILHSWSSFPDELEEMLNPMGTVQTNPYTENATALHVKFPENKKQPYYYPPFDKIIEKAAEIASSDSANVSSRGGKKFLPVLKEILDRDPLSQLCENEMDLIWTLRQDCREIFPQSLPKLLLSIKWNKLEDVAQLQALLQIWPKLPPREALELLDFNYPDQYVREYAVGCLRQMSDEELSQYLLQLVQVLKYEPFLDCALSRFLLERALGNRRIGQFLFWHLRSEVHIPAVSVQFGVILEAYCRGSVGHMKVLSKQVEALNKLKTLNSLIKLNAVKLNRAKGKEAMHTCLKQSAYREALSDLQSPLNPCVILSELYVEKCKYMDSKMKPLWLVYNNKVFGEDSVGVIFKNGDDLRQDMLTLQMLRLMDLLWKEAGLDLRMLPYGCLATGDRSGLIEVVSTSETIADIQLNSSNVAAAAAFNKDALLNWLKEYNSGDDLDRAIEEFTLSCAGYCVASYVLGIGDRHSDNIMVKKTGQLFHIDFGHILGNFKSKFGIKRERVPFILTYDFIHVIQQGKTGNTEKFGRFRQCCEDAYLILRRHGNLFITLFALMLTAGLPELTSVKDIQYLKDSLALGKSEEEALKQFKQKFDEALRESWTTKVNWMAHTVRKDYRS

Row | Compound | IC50
1 | Clc1cccc2c(-n3cnc4c(-c5nnc[nH]5)cc(-c5ccncc5)cc43)ccnc12 | 5 nM
2 | Clc1cccc2c(-n3cnc4c(-c5nnc[nH]5)cc(N5CCOCC5)cc43)ccnc12 [US10214519, Example 111] | 3 nM
3 | Cc1nc2c(-c3nnc[nH]3)cc(-c3ccnc(C(F)F)c3)cc2n1-c1ccnc2c(F)ccc(F)c12 [US10227350, Compound 43] | 30 nM
4 | Cc1nc2c(-c3nnc[nH]3)cc(-c3cc(N)ncc3F)cc2n1-c1ccnc2c(F)ccc(F)c12 [US10227350, Compound 76] | 50 nM
5 | CNc1nccc(-c2cc(-c3nnc[nH]3)c3nc(C)n(-c4ccnc5c(F)ccc(F)c45)c3c2)c1F [US10227350, Compound 77] | 1400 nM
6 | Cc1cc(-c2cc(-c3nnc[nH]3)c3nc(C)n(-c4ccnc5c(F)ccc(F)c45)c3c2)cc(N)n1 [US10227350, Compound 90] | 341 nM
7 | Cc1nc2c(-c3nnc[nH]3)cc(-c3ccnc(N)c3Cl)cc2n1-c1ccnc2c(F)ccc(F)c12 [US10227350, Compound 91] | 19 nM
8 | Cc1nc2c(-c3nnc[nH]3)cc(-c3c(F)cnc(N)c3F)cc2n1-c1ccnc2c(F)ccc(F)c12 [US10227350, Compound 100] | 321 nM
9 | Cc1nc2c(-c3nnc[nH]3)cc(-c3ccnc(N)c3)cc2n1-c1ccnc2c(F)ccc(F)c12 [US10227350, Compound 104] | 10 nM
10 | Cc1nc2c(-c3nnc[nH]3)cc(-c3ccnc(C#N)c3)cc2n1-c1ccnc2c(F)ccc(F)c12 [US10227350, Compound 113] | 4 nM
11 | Cc1nc2c(-c3nnc[nH]3)cc(-c3ccncc3)cc2n1-c1ccnc2c(F)ccc(F)c12 [US10227350, Compound 140] | 6 nM
12 | Cc1cc(-c2cc(-c3nnc[nH]3)c3nc(C)n(-c4ccnc5c(F)ccc(F)c45)c3c2)ncn1 [US10227350, Compound 155] | 62 nM
13 | Cc1nccc(-c2cc(-c3nnc[nH]3)c3nc(C)n(-c4ccnc5c(F)ccc(F)c45)c3c2)n1 [US10227350, Compound 156] | 12 nM
14 | Cc1nc2c(-c3nnc[nH]3)cc(-c3ccnc(Cl)c3)cc2n1-c1ccnc2c(F)ccc(F)c12 [US10227350, Compound 158] | 7 nM

From BindingDB's records for doi:10.1021/acsmedchemlett.0c00095 (Gilead Sciences, 2020)
